Consider 40 compounds from PubChem BioAssay.

Molecules are shown by their SMILES. The source made the active and inactive calls.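 Rule for the calls, unless noted: active = growth inhibition above 25% in both replicates, a cutoff set 3 SD above the mean; inconclusive = above 25% in only one replicate; inactive = the rest.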

One assay in a line: OD615 S. cerevisiae growth inhibition, permissive medium, pilot counter-assay, permissive growth control for S. cerevisiae lifespan shortening project (AID 705). Conditions: OD615, 24 h, at 10 µM, stronger effect = higher value. The gist of the method: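 assay system = Saccharomyces cerevisiae strain carrying genetically modified DeaD replicative-lifespan system | technique = absorbance (optical density) at 615 nm | buffer or medium = permissive raffinose/galactose medium | timing = cells pre-grown 4 h, then 24 h compound exposure, 30 °C humidified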
As for `CC(C)(C)NS(=O)(=O)c1ccc(OCC(=O)Nc2ccc3c(c2)OCCO3)cc1`, the growth inhibition was -11.5% (inactive).

As to `C=C(C)Cn1c(CCNC(=O)C(C)(C)C)nc2ccccc21`, the growth inhibition is -12.7% (inactive).

As to `Cc1cc2cc(CN(Cc3ccc4c(c3)OCO4)C(=O)c3cnccn3)c3nnnn3c2cc1C`, the growth inhibition is -6.95% (inactive).

In the case of `O=C(CN(CC(=O)N1CCOCC1)S(=O)(=O)c1ccc(Br)s1)N1CCOCC1`, the growth inhibition was 5.73% (inactive).

Turning to `Cn1cc(S(=O)(=O)CC(=O)Nc2ccc3c(c2)OCCO3)c2ccccc21`, the growth inhibition was -14.9% (inactive).

Take `CC(=O)c1ccc(N2CCN(C(=O)c3ccc(NC(=O)C4CCCO4)cc3)CC2)cc1` (stereo not given): the growth inhibition was -23.3% (inactive).

Take `COc1cc2c(cc1OC)C(C(=O)Nc1cccc(C)n1)C(c1cccnc1)N(C)C2=O` (stereo not given): the growth inhibition was 8.34% (inactive).

As for `CCOC(=O)c1c(NC(=O)c2ccc(Cl)s2)sc(C)c1C`, the growth inhibition is -6.9% (inactive).

With `CCCC(=O)Nc1cc(C)c(NC(=O)Cc2ccccc2)cn1`, the growth inhibition was 2.84% (inactive).

Turning to `O=C(CCS(=O)(=O)c1ccccc1)Nc1nc2c(s1)COc1ccccc1-2`, the growth inhibition is -11.8% (inactive).

In the case of `CC(=O)NCC(=O)N(c1c(C)n(C)n(-c2ccccc2)c1=O)C1(C(=O)NC2CCCC2)CCCCC1`, the growth inhibition was 10% (inactive).

For `CC(NC(=O)C(C)(C)C)c1nc2ccccc2n1C` (stereo not given), the growth inhibition was 5.72% (inactive).

Regarding `Cc1cccc(N(CC(=O)Nc2c(C)n(C)n(-c3ccccc3)c2=O)S(C)(=O)=O)c1C`, the growth inhibition was -16.3% (inactive).

As to `CC(=O)Nc1c(C(=O)c2ccc(F)cc2)oc2ccccc12`, the growth inhibition was -23.1% (inactive).

As to `COc1ccc(NC2=NCC(=O)N2c2ccccc2)c(OC)c1`, the growth inhibition is -19.2% (inactive).

On to `Cc1c(C(=O)N(C)Cc2ccccc2)oc2ccc(S(=O)(=O)N3CCCC3)cc12`, for which the growth inhibition is -18.8% (inactive).

Take `COc1ccc2c(c1)-c1nc(NC(=O)c3cccs3)sc1CC2`: the growth inhibition was -13.6% (inactive).

On to `Cc1nc2nc(SCC(=O)N3CCOCC3)nn2c(C)c1Cc1c(F)cccc1Cl`, for which the growth inhibition was -2.75% (inactive).

Take `O=C(CS(=O)(=O)c1cn(Cc2cccc(F)c2)c2ccccc12)N1CCCCC1`: the growth inhibition was -12.9% (inactive).

Take `COc1ccc(-c2cc3ccccc3n2CC(O)Cn2nc(C)cc2C)cc1` (stereo not given): the growth inhibition is -6.15% (inactive).

Turning to `NC(=O)C1CCN(C(=O)CCCCCn2c(=O)[nH]c3ccsc3c2=O)CC1`, the growth inhibition is -14% (inactive).

Consider `CC1CCCN(c2nc3c(c(=O)n(C)c(=O)n3C)n2Cc2ccccc2)C1` (stereo not given), for which the growth inhibition is -0.33% (inactive).

Turning to `O=C(Nc1ccc(Br)cc1Cl)c1cnccn1`, the growth inhibition is 1.88% (inactive).

As for `CCOC(=O)N1CCC(NC(=O)C(Cc2ccccc2)NC(=O)C2CCCCC2)CC1` (stereo not given), the growth inhibition was -1.7% (inactive).

Take `Cc1c(C(=O)Nc2ccncc2)sc2nc(-c3ccc(F)cc3)cn12`: the growth inhibition was -5.44% (inactive).

Take `Cc1ccnc(Sc2nc3c(c(=O)[nH]c(=O)n3C)n2CCCc2ccccc2)n1`: the growth inhibition was -17.7% (inactive).

Turning to `CCC(=O)Nc1cc(C)c(NC(=O)c2ccco2)cn1`, the growth inhibition is -18.1% (inactive).

In the case of `Cc1c(C(=O)NCCC2=CCCCC2)oc2ccc(S(=O)(=O)N3CCOCC3)cc12`, the growth inhibition is 2.48% (inactive).

Consider `COCCn1c(=O)[nH]c2cc(C(=O)NCCN3CCN(c4ccccc4F)CC3)ccc2c1=O`, for which the growth inhibition was 0.575% (inactive).

For the compound `CCOc1cc(CNC(=O)CN2C(=O)c3ccccc3S2(=O)=O)ccc1OC`, the growth inhibition was -22.6% (inactive).

Consider `O=C(C1=C(O)C(=O)N(CCc2ccccc2)C1c1cccnc1)c1ccco1` (stereo not given), for which the growth inhibition is -23.9% (inactive).

Regarding `COCCNC(=O)c1cn(C)c(=O)c2cc(OC)c(OC)cc12`, the growth inhibition is -20.6% (inactive).

On to `O=C(OCC(=O)N1CCN(C(=O)c2ccco2)CC1)C1=COCCO1`, for which the growth inhibition is -9.26% (inactive).

Turning to `O=C(c1ccccn1)N1CCN(c2ccc(C(F)(F)F)cn2)CC1`, the growth inhibition is -20.7% (inactive).

On to `OCC1(c2cc(C(F)(F)F)n[nH]2)CCCCC1`, for which the growth inhibition was 5.65% (inactive).

As for `Cc1c(NC(=O)CCC2CCCCC2)c(=O)n(-c2ccccc2)n1C`, the growth inhibition was 5.74% (inactive).

Regarding `Brc1cc(Br)c2ncnc(N3CCCCC3)c2c1`, the growth inhibition was -2.35% (inactive).

In the case of `Cn1c(=O)[nH]c(=O)c2c1nc(Sc1ncccn1)n2CCCc1ccccc1`, the growth inhibition is -10.3% (inactive).

Take `CNC(=O)c1ccc(-c2sc3nc(N4CCOCC4)c4c(c3c2N)CCCC4)o1`: the growth inhibition is 0.875% (inactive).

For `CC(=O)c1cccc(NC(=O)N2CCCC2C(=O)Nc2c(C)cccc2C)c1` (stereo not given), the growth inhibition is -22.1% (inactive).

A further assay can be described thus: Restrictive medium S. cerevisiae growth inhibition, OD615, pilot screen of yeast lifespan reduction project, restrictive growth control (AID 706;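 active = growth inhibition above a set limit, 3 SD over mean compound inhibition, in both replicates, cut at about 43% in these data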;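 note: modified DeaD lifespan yeast strain shifted to restrictive glucose medium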). Conditions: OD615, 48 h, at 10 µM, stronger effect = higher value. The gist of the method: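 System: modified S. cerevisiae. Buffer or medium: CSMM-D glucose medium. Incubation: 4 h pre-growth plus 48 h compound exposure, 30 °C. Detection: absorbance (optical density) measured at 615 nm.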
In the case of `CC(C)(C)NS(=O)(=O)c1ccc(OCC(=O)Nc2ccc3c(c2)OCCO3)cc1`, the growth inhibition is -8.28% (inactive).

Consider `C=C(C)Cn1c(CCNC(=O)C(C)(C)C)nc2ccccc21`, for which the growth inhibition was 6.9% (inactive).

For the compound `Cc1cc2cc(CN(Cc3ccc4c(c3)OCO4)C(=O)c3cnccn3)c3nnnn3c2cc1C`, the growth inhibition was 6.71% (inactive).

For the compound `O=C(CN(CC(=O)N1CCOCC1)S(=O)(=O)c1ccc(Br)s1)N1CCOCC1`, the growth inhibition was -2.16% (inactive).

As to `Cn1cc(S(=O)(=O)CC(=O)Nc2ccc3c(c2)OCCO3)c2ccccc21`, the growth inhibition is -1.21% (inactive).

Take `CC(=O)c1ccc(N2CCN(C(=O)c3ccc(NC(=O)C4CCCO4)cc3)CC2)cc1` (stereo not given): the growth inhibition is -4.79% (inactive).

As for `COc1cc2c(cc1OC)C(C(=O)Nc1cccc(C)n1)C(c1cccnc1)N(C)C2=O` (stereo not given), the growth inhibition was -5.33% (inactive).

Regarding `CCOC(=O)c1c(NC(=O)c2ccc(Cl)s2)sc(C)c1C`, the growth inhibition is -11.2% (inactive).

For the compound `CCCC(=O)Nc1cc(C)c(NC(=O)Cc2ccccc2)cn1`, the growth inhibition is 6.81% (inactive).

`O=C(CCS(=O)(=O)c1ccccc1)Nc1nc2c(s1)COc1ccccc1-2`: the growth inhibition is -10.9% (inactive).

Turning to `CC(=O)NCC(=O)N(c1c(C)n(C)n(-c2ccccc2)c1=O)C1(C(=O)NC2CCCC2)CCCCC1`, the growth inhibition was -0.075% (inactive).

Regarding `CC(NC(=O)C(C)(C)C)c1nc2ccccc2n1C` (stereo not given), the growth inhibition is 5.71% (inactive).

`Cc1cccc(N(CC(=O)Nc2c(C)n(C)n(-c3ccccc3)c2=O)S(C)(=O)=O)c1C`: the growth inhibition was -3.62% (inactive).

In the case of `CC(=O)Nc1c(C(=O)c2ccc(F)cc2)oc2ccccc12`, the growth inhibition is -4.12% (inactive).

`COc1ccc(NC2=NCC(=O)N2c2ccccc2)c(OC)c1`: the growth inhibition is -5.42% (inactive).

With `Cc1c(C(=O)N(C)Cc2ccccc2)oc2ccc(S(=O)(=O)N3CCCC3)cc12`, the growth inhibition was -11.4% (inactive).

`COc1ccc2c(c1)-c1nc(NC(=O)c3cccs3)sc1CC2`: the growth inhibition was -12.2% (inactive).

Regarding `Cc1nc2nc(SCC(=O)N3CCOCC3)nn2c(C)c1Cc1c(F)cccc1Cl`, the growth inhibition was 34% (inactive).

On to `O=C(CS(=O)(=O)c1cn(Cc2cccc(F)c2)c2ccccc12)N1CCCCC1`, for which the growth inhibition was -2.79% (inactive).

For `COc1ccc(-c2cc3ccccc3n2CC(O)Cn2nc(C)cc2C)cc1` (stereo not given), the growth inhibition is 12.6% (inactive).

On to `NC(=O)C1CCN(C(=O)CCCCCn2c(=O)[nH]c3ccsc3c2=O)CC1`, for which the growth inhibition was -8.6% (inactive).

In the case of `CC1CCCN(c2nc3c(c(=O)n(C)c(=O)n3C)n2Cc2ccccc2)C1` (stereo not given), the growth inhibition was -3.24% (inactive).

As for `O=C(Nc1ccc(Br)cc1Cl)c1cnccn1`, the growth inhibition is -0.415% (inactive).

`CCOC(=O)N1CCC(NC(=O)C(Cc2ccccc2)NC(=O)C2CCCCC2)CC1` (stereo not given): the growth inhibition was 3.73% (inactive).

In the case of `Cc1c(C(=O)Nc2ccncc2)sc2nc(-c3ccc(F)cc3)cn12`, the growth inhibition is 11.7% (inactive).

Regarding `Cc1ccnc(Sc2nc3c(c(=O)[nH]c(=O)n3C)n2CCCc2ccccc2)n1`, the growth inhibition was 2.31% (inactive).

For the compound `CCC(=O)Nc1cc(C)c(NC(=O)c2ccco2)cn1`, the growth inhibition is -13.9% (inactive).

As to `Cc1c(C(=O)NCCC2=CCCCC2)oc2ccc(S(=O)(=O)N3CCOCC3)cc12`, the growth inhibition was 8.58% (inactive).

With `COCCn1c(=O)[nH]c2cc(C(=O)NCCN3CCN(c4ccccc4F)CC3)ccc2c1=O`, the growth inhibition is 4.3% (inactive).

Take `CCOc1cc(CNC(=O)CN2C(=O)c3ccccc3S2(=O)=O)ccc1OC`: the growth inhibition was -10.7% (inactive).

`O=C(C1=C(O)C(=O)N(CCc2ccccc2)C1c1cccnc1)c1ccco1` (stereo not given): the growth inhibition is -2.02% (inactive).

On to `COCCNC(=O)c1cn(C)c(=O)c2cc(OC)c(OC)cc12`, for which the growth inhibition is -7.83% (inactive).

Take `O=C(OCC(=O)N1CCN(C(=O)c2ccco2)CC1)C1=COCCO1`: the growth inhibition is -5.99% (inactive).

Consider `O=C(c1ccccn1)N1CCN(c2ccc(C(F)(F)F)cn2)CC1`, for which the growth inhibition was -2.59% (inactive).

`OCC1(c2cc(C(F)(F)F)n[nH]2)CCCCC1`: the growth inhibition is -0.23% (inactive).

Take `Cc1c(NC(=O)CCC2CCCCC2)c(=O)n(-c2ccccc2)n1C`: the growth inhibition was 3.62% (inactive).

As for `Brc1cc(Br)c2ncnc(N3CCCCC3)c2c1`, the growth inhibition is -19.5% (inactive).

`Cn1c(=O)[nH]c(=O)c2c1nc(Sc1ncccn1)n2CCCc1ccccc1`: the growth inhibition was -9.67% (inactive).

As to `CNC(=O)c1ccc(-c2sc3nc(N4CCOCC4)c4c(c3c2N)CCCC4)o1`, the growth inhibition was 17.2% (inactive).

On to `CC(=O)c1cccc(NC(=O)N2CCCC2C(=O)Nc2c(C)cccc2C)c1` (stereo not given), for which the growth inhibition was -1.14% (inactive).
